The results in this text go back to ChEMBL document CHEMBL4396895, “Identification and Optimization of Novel Cathepsin C Inhibitors Derived from EGFR Inhibitors” (J Med Chem, 2019).

Series [1] can be described thus: Intrinsic clearance in rat liver microsomes assessed per mg protein measured after 60 mins in presence of NADPH by LC-MS/MS analysis. Conditions: read-out: CLH. It is filed as ADME, Microsome.
In series [2] the target is T1, Dipeptidyl peptidase 1 (Homo sapiens, UniProt P53634). Description: Inhibition of cathepsin C in human U937 cells using H-Gly-Phe-AFC as substrate preincubated for 4 hrs followed by substrate addition and measured after 60 mins. It is filed as cell-based. The essentials:
(§1)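 THP1 or U937 cells, grown in RPMI 1640 with 10% FBS, were seeded at 1.0 × 10^6/mL. They were preincubated with threefold serial dilutions of compound for 4 h at 37 °C. H-Gly-Phe-AFC was then added from a 100 μM solution and fluorescence was read after 60 min at 37 °C. Values are means of at least two experiments.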

Series [3] is described as follows: Drug uptake in C57BL/6 mouse lung at 10 mg/kg, po by LC-MS/MS analysis. Format: ADME, organism-based. Particulars: in vivo.
The target of series [4] is T1, Dipeptidyl peptidase 1. Description: Inhibition of CatL-activated recombinant human C-terminal His10-tagged cathepsin C (25 to 463 residues) expressed in mouse myeloma cells using Gly-Phe-AFC as substrate preincubated for 3 hrs followed by substrate addition and measured after 60 mins. Format: cell-free. The essentials: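 Activated rhCatC was diluted to 4.4 nM in 25 mM MES, 50 mM NaCl, 5 mM DTT, 0.01% Triton X-100, pH 6.0. It was preincubated with compound (added in 10% DMSO) for 3 h at RT. Gly-Phe-AFC was then added to 100 μM final and read as fluorescence after 60 min. IC50 came from a sigmoidal nonlinear fit; values are means of at least two experiments.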

Series [5] has as its system Mus musculus. Kind of series: In vivo inhibition of CatC in po dosed C57BL/6 mouse bone marrow assessed as reduction in CatG activation administered twice daily for 6 days using N-succinyl-Ala-Ala-Pro-Phe-pNA as substrate measured up to 90 mins by fluorescence assay. Format: functional, organism-based. The essentials:
(§2)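 C57BL/6 mice (20−25 g; n = 10 per group) received oral doses twice daily at 6.7, 20 or 60 mg/kg for 6 days. The vehicle group got 0.5% Methocel and 0.1% Tween-80 in 100 mM citrate buffer, pH 3. Blood was drawn by eye puncture 14 h after the last dose. Bone marrow was flushed from femurs and tibias with ice-cold RPMI 1640. Cells were lysed in 50 mM Tris pH 7.4, 750 mM NaCl, 1% Triton X-100, sonicated on ice and stored at −80 °C. Lysates were diluted by protein content, with blood diluted 5-fold more than marrow. Kinetics were followed for up to 90 min. Results are % of the vehicle mean.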

Series [6] concerns Mus musculus. Kind of series: In vivo inhibition of CatC in po dosed C57BL/6 mouse bone marrow assessed as reduction in proteinase 3 activation administered twice daily for 6 days using aminobenzoyl-Val-Ala-Asp-Cys-Ala-Asp-Gln-ethylenediamine 2,4-dinitrophenyl as substrate measured up to 90 mins by fluorescence assay. It is filed as functional, organism-based. The procedure, abridged:
as §2

Series [7] is described as follows: Toxicity in C57BL/6 mouse at 60 mg/kg, po administered twice daily for 6 days. Format: organism-based. Conditions: in vivo, 144 h.
Series [8] is described as follows: AUC infinity in C57BL/6 mouse at 10 mg/kg, po by LC-MS/MS analysis. Format: ADME, organism-based. Also on record: dose 10 mg/kg, time infinity, route oral. Conditions: in vivo. The essentials:
(§3)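 Male C57BL/6 mice (n = 3) were dosed with a single IV dose of 2 mg/kg or an IP or PO dose of 10 mg/kg. Vehicle: 0.5% Methocel and 0.1% Tween-80 in citrate buffer, pH 3. Blood was drawn by eye puncture at several time points and analysed by LC-MS/MS. Parameters came from noncompartmental analysis of individual animals and are reported as means.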

For series [9], the target named is T1, Dipeptidyl peptidase 1. Kind of series: Inhibition of cathepsin C in human THP1 cells using H-Gly-Phe-AFC as substrate preincubated for 4 hrs followed by substrate addition and measured after 60 mins. Format: cell-based. The procedure, abridged: as §1
For another series, the target named is Cytochrome P450 2D6 (Homo sapiens, UniProt P10635). Description: Inhibition of CYP2D6 (unknown origin). It is filed as ADME. The procedure, abridged:
(§4)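 Tested against recombinant human cytochrome P450 isoforms 1A2, 2D6, 3A4, 2C9 and 2C19.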

Series [10] deals with Mus musculus. Description: In vivo inhibition of CatC in C57BL/6 mouse blood at 20 mg/kg, po single dose using Gly-Phe-AFC as substrate measured 15 mins post dose for up to 90 mins by fluorescence assay relative to control. Particulars: C57BL/6, Blood.
In another series the target is Cathepsin B (Homo sapiens, UniProt P07858). Kind of series: Inhibition of recombinant human C-terminal polyhistidine-tagged cathepsin B (Arg18 to Ile339 residues) expressed in HEK293 cells using Z-Leu-Arg-AMC as substrate preincubated for 30 mins followed by substrate addition and measured after 30 mins. The essentials:
(§5)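 Recombinant human cathepsin was preincubated with compound for 30 min at RT, then reacted with substrate for 30 min. CatB and CatL were read with Z-Leu-Arg-AMC (Ex 380/Em 460 nm). CatS was read with MCA-Arg-Pro-Lys-Pro-Val-Glu-Nva-Trp-Arg-Lys(DNP)-NH2 (Ex 320/Em 405 nm). E-64 served as inhibitor control.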

Series [11] can be described thus: Half life in C57BL/6 mouse at 2 mg/kg, iv by LC-MS/MS analysis. It is filed as ADME, organism-based. Particulars: in vivo. The procedure, abridged:
as §3

Series [12] is described as follows: Intrinsic clearance in human liver microsomes assessed per mg protein measured after 60 mins in presence of NADPH by LC-MS/MS analysis. Format: ADME, Microsome. Particulars: read-out: CLH. For orientation: Liver microsomes are vesicles of endoplasmic reticulum, rich in cytochrome P450 enzymes.
Series [13] can be described thus: AUC infinity in C57BL/6 mouse at 2 mg/kg, iv by LC-MS/MS analysis. It is filed as ADME, organism-based. Also on record: dose 2 mg/kg, time infinity, route intravenous. Particulars: in vivo. The procedure, abridged:
as §3

Series [14] in a line: Half life in C57BL/6 mouse at 10 mg/kg, ip by LC-MS/MS analysis. It is filed as ADME, organism-based. Particulars: in vivo. The essentials:
as §3

For another series, the target named is Cytochrome P450 2C19 (Homo sapiens, UniProt P33261). Kind of series: Inhibition of CYP2C19 (unknown origin). Format: ADME. The essentials: as §4
The subject of series [15] is Mus musculus. Kind of series: Protection against C57BL/6 mouse model of caerulein-induced acute pancreatitis at 20 mg/kg, po pretreated twice daily for 6 days followed by caerulein-challenge at 1 hr interval for 8 hrs and measured 1 hr post-last caerulein-challenge by H and E staining-based histological analysis.
The subject of series [16] is Mus musculus. Kind of series: In vivo inhibition of CatC in po dosed C57BL/6 mouse blood assessed as reduction in CatG activation administered twice daily for 6 days using N-succinyl-Ala-Ala-Pro-Phe-pNA as substrate measured up to 90 mins by fluorescence assay. Format: functional, organism-based. The procedure, abridged: as §2
A further series deals with Procathepsin L (Homo sapiens, UniProt P07711). Description: Inhibition of recombinant human C-terminal His6-tagged cathepsin L (Glu113 to Val333 and Ala114 to Val333 residues) expressed in mouse myeloma cells using Z-Leu-Arg-AMC as substrate preincubated for 30 mins followed by substrate addition and measured after 30 mins. The procedure, abridged: as §5
A short description of series [17]: Oral bioavailability in C57BL/6 mouse at 10 mg/kg by LC-MS/MS analysis. Format: ADME, organism-based. Conditions: in vivo. The essentials: as §3
Series [18] in a line: Tmax in C57BL/6 mouse at 10 mg/kg, po by LC-MS/MS analysis. It is filed as ADME, organism-based. Conditions: in vivo. The procedure, abridged:
as §3

Each structure is given as a SMILES string. Activity calls are given as the source filed them.

The term IC50 denotes the concentration that gives 50% inhibition. Broadly, the AUC(0-inf) is total exposure, with the tail of the curve extrapolated. A high value points to more exposure. A word on the inhibition in vivo: it is the drop in the measured response relative to a control, in per cent. A lower inhibition in vivo goes with a weak effect. Broadly, the half-life is the time needed for the level to fall by half in the phase considered. The low end stands for rapid decline, the high end for slow decline. The term bioavailability denotes the share of a dose that reaches the circulation, judged against a reference dose that is usually intravenous. A low value points to poor availability. One may read the Tmax as the time from dosing to the highest level. Consider `C=CC(=O)Nc1cc(Oc2nc(Nc3ccc(N4CCN(C)CC4)cc3OC)ccc2N2CCCCC2)ccc1C`, for which the microsomal CLint in series [1] stood at 6.3 µL/min/mg; in series [12] it was 1.8 µL/min/mg. Besides, the IC50 on Dipeptidyl peptidase 1 [2] is 3.4 nM; on Dipeptidyl peptidase 1 [4] it was 17 to 17.3 nM; on Dipeptidyl peptidase 1 [9] it was 1.9 nM; on Cytochrome P450 2D6, more than 10000 nM; at Cathepsin B, 3000 to 10000 nM; against Cytochrome P450 2C19, more than 10000 nM. The IC50 on Procathepsin L is 3000 to 10000 nM. Besides, the inhibition entry at Dipeptidyl peptidase 1 [2], with Mus musculus [5], with Mus musculus [6], on Dipeptidyl peptidase 1 [9] and in the series with Mus musculus [16] was “Dose-dependent effect” in each case. Besides, in series [3], the Drug uptake result is on record as “Active”. The Activity entry in series [7] is recorded as “Non-Toxic”. In addition, the values for the AUC(0-inf) in series [8] and in series [13] were 1360 ng·h/mL and 1220 ng·h/mL, respectively. In the series with Mus musculus [10], this molecule came in with an inhibition in vivo at 20 mg/kg of 75%. In addition, the half-life is 1.62 h in [11] and 1.19 h in series [14]. Besides, the outcome in the series with Mus musculus [15] was Active. The molecule further registered a bioavailability in series [17] of 22.3%. For the same molecule, the Tmax in [18] was determined as 0.5 h.
